Test results reported in ChEMBL document CHEMBL4261579, “β-amino alcohols and their respective 2-phenyl-N-alkyl aziridines as potential DNA minor groove binders” (Eur J Med Chem, 2018).

How the values were obtained:
[1] = Antiproliferative activity against human MCF10 cells after 48 hrs by MTT assay; format: cell-based
In short: (§1)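 MCF-10, MCF-7 or MDA-MB-231 cells, 5.0×10^5 cells seeded and grown 24 h, then exposed 48 h at 37°C to serial dilutions from 500 to 3.9 μM (DMSO 0,5%). Read-out by MTT (2.0 mg/mL in PBS), formazan dissolved in DMSO, absorbance at 570 nm. Viability is given as % of untreated cells, with IC50 from curve fitting. Mean of triplicates.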

[2] = Selectivity index, ratio of CC50 for human MCF10 cells to IC50 for human MCF7 cells; format: toxicity; settings: MCF10 cells versus MCF7 cells, read-out: Ratio CC50/IC50
[3] = test system: MDA-MB-231; experiment: Induction of apoptosis in human MDA-MB-231 cells assessed as late apoptotic cells after 48 hrs by Annexin V/FITC-propidium iodide staining-based flow cytometric analysis (reference value: 10.7%)
[4] = Selectivity index, ratio of CC50 for human MCF10 cells to IC50 for human MDA-MB-231 cells; format: toxicity; settings: MCF10 cells versus MDA-MB-231 cells, read-out: Ratio CC50/IC50
[5] = test system: MCF7; experiment: Antiproliferative activity against human MCF7 cells after 48 hrs by MTT assay; format: functional, cell-based; settings: MCF7, 48 h; in short: as §1
[6] = test system: MDA-MB-231; experiment: Induction of apoptosis in human MDA-MB-231 cells assessed as early apoptotic cells after 48 hrs by Annexin V/FITC-propidium iodide staining-based flow cytometric analysis (reference value: 9.0%)
[7] = test system: MDA-MB-231; experiment: Antiproliferative activity against human MDA-MB-231 cells after 48 hrs by MTT assay; format: functional, cell-based; settings: MDA-MB-231, 48 h; in short: as §1
[8] = test system: MDA-MB-231; experiment: Induction of apoptosis in human MDA-MB-231 cells assessed as necrotic cells after 48 hrs by Annexin V/FITC-propidium iodide staining-based flow cytometric analysis (reference value: 7.2%)
[9] = test system: Calf thymus DNA; experiment: Binding affinity to calf thymus DNA at 10^-6 mol/L after 5 mins by UV/Visible spectrophotometric method; format: nucleic-acid assay; settings: Bos taurus
In short: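 Calf-thymus DNA dissolved in Tris buffer (5 mM Tris-HCl, 50 mM NaCl, pH 7.4), stirred about 12 h, A260/A280 1.86, quantified at 260 nm (ε 6600 M⁻¹ cm⁻¹). Kb was taken from a Benesi-Hildebrand fit.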

SMILES | CC50 at 48 h [1] [µM] | selectivity ratio [2] | Activity [3] [%] | selectivity ratio [4] | IC50 [5] [µM] | Activity [6] [%] | IC50 [7] [µM] | Activity [8] [%] | Kb [9] [×10⁵ /M]
OC(CNCCCCc1ccccc1)c1ccc(Br)cc1 (stereo unspecified) | 58.5 | 4.04 | 56.8 | 2.57 | 14.5 | 33.6 | 22.7 | 6.7 | –
OC(CNCc1ccccc1)c1ccccc1 (stereo unspecified) | 202 | 0.96 | – | 0.89 | 210 | – | 225 | – | –
c1ccc(CN2CC2c2ccccc2)cc1 (stereo unspecified) | 41 | 1.47 | – | 1.01 | 27.8 | – | 40.4 | – | –
OC(CNc1ccccc1)c1ccccc1 (stereo unspecified) | 316 | 1.33 | – | 1.33 | 236 | – | 237 | – | –
c1ccc(CCCCN2CC2c2ccccc2)cc1 (stereo unspecified) | 43.3 | 1.83 | 40 | 4.08 | 24.7 | – | 11.1 | 3.3 | –
c1ccc(CCN2CC2c2ccccc2)cc1 (stereo unspecified) | 37.6 | 0.2 | – | 1.97 | 170 | – | 19 | – | –
OC(CNCCc1ccccc1)c1ccccc1 (stereo unspecified) | 198 | 0.62 | – | 1.04 | 318 | – | 190 | – | –
OC(CNCc1ccccc1)c1ccc(Br)cc1 (stereo unspecified) | 116 | 2.18 | – | 1.56 | 53 | – | 73.9 | – | –
OC(CNCCCc1ccccc1)c1ccccc1 (stereo unspecified) | 196 | 2.02 | – | 1.92 | 96.4 | – | 102 | – | –
CCCCNCC(O)c1ccccc1 (stereo unspecified) | 188 | 0.67 | – | 0.72 | 280 | – | 259 | – | –
c1ccc(CCCN2CC2c2ccccc2)cc1 (stereo unspecified) | 35.4 | 1.44 | – | 1.77 | 24.5 | – | 19.9 | – | –
OC(CNCCCCc1ccccc1)c1ccccc1 (stereo unspecified) | 107 | 2.88 | – | 2.11 | 37.2 | – | 50.8 | – | 1.59
